From ChEMBL document CHEMBL1145545, “Discovery of a novel A2B adenosine receptor antagonist as a clinical candidate for chronic inflammatory airway diseases” (J Med Chem, 2008) come the findings set out here.

Each structure is given as a SMILES string.

The species named for data set [1] is Homo sapiens. As to the kind of experiment: Selectivity for human recombinant adenosine A2B receptor over human recombinant adenosine A1 receptor.
The target in the next data set is T1, Adenosine receptor A2b (Homo sapiens, UniProt P29275).
T1 sequence (P29275 whole entry): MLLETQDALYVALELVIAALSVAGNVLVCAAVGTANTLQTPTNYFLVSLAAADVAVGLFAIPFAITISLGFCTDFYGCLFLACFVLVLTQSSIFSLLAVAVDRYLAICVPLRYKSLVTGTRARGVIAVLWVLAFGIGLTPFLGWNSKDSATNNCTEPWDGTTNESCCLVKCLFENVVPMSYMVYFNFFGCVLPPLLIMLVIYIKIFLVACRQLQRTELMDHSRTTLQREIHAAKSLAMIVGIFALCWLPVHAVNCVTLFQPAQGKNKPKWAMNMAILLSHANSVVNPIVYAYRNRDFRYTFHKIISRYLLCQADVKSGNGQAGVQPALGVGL
As to the kind of experiment: Displacement of [3H]ZM-241385 from human recombinant adenosine A2B receptor expressed in HEK293 cells. The data set is classed as cell-based. The essentials:
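Membranes from HEK293 cells stably expressing human A2B receptor; competition with 10 nM radioligand, 50 µg membrane protein, in 50 mM Tris/1 mM EDTA with 1 U/mL adenosine deaminase, 25 °C for 90 min with gentle agitation; filtration, four ice-cold Tris/MgCl2 washes. Nonspecific binding defined with 10 µM unlabelled ligand; Ki calculated.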
(In general: Displacement assays read how much labelled ligand stays bound in the presence of the test substance.)

In another data set the target is T2, Adenosine receptor A1 (Homo sapiens, UniProt P30542).
T2 sequence (P30542 whole entry): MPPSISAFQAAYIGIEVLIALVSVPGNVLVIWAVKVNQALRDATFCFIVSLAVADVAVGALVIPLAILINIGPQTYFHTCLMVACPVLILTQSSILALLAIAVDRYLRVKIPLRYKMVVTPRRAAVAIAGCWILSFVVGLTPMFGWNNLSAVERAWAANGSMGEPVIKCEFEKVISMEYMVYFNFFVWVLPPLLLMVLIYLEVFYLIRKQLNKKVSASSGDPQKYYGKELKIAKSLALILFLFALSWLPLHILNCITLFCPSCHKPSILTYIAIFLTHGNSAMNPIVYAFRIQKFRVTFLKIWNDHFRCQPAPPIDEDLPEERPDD
Briefly: Displacement of [3H]CPX from human recombinant adenosine A1 receptor expressed in CHO cells. Type of data set: cell-based. A digest of the protocol: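 CHO cell membranes stably expressing human A1 receptor; 0.5 nM [3H]CPX competed with test compound in 50 mM Tris/1 mM EDTA plus 1 U/mL adenosine deaminase, 25 °C, 90 min, gentle agitation; filtration and four ice-cold Tris/MgCl2 washes. Nonspecific binding defined with 1 µM CPX; Ki values derived.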

The next data set has as its target Adenosine receptor A2a (Homo sapiens, UniProt P29274). As to the kind of experiment: Displacement of [3H]ZM-241385 from human recombinant adenosine A2A receptor expressed in HEK293 cells. Type of data set: cell-based. The essentials: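 Membranes from HEK293 cells stably expressing human A2A receptor; 2 nM radioligand competed in 50 mM Tris/1 mM EDTA with 1 U/mL adenosine deaminase for 90 min at 25 °C with agitation; filtration, four ice-cold Tris/MgCl2 washes. Nonspecific binding defined with 1 µM unlabelled ligand; Ki computed.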

For the next data set, the target named is T3, Adenosine receptor A3 (Homo sapiens, UniProt P0DMS8).
T3 sequence (P0DMS8 whole entry): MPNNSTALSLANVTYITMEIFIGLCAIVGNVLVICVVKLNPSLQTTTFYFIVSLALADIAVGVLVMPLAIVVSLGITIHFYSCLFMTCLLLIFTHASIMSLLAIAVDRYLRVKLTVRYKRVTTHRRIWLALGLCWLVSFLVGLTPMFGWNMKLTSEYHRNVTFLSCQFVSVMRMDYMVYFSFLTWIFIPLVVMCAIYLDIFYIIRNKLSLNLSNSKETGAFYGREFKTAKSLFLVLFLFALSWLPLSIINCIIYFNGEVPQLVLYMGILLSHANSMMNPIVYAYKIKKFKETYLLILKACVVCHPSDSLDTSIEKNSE
Briefly: Displacement of [125I]ABMECA from human recombinant adenosine A3 receptor expressed in CHO cells. Type of data set: cell-based. A digest of the protocol: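 Human A3 receptor stably expressed in CHO cells; membranes incubated with 0.1 nM 125I-AB-MECA and test compound in 50 mM Tris, 1 mM EDTA, 10 mM MgCl2 plus 1 U/mL adenosine deaminase, 25 °C, 90 min; filtration, four ice-cold washes. Nonspecific binding defined with 1 µM IB-MECA; Ki determined.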

The species named for data set [2] is Homo sapiens. Briefly: Selectivity for human recombinant adenosine A2B receptor over human recombinant adenosine A2A receptor.
The species named for data set [3] is Homo sapiens. Briefly: Selectivity for human recombinant adenosine A2B receptor over human recombinant adenosine A3 receptor.
Data set [4] is described as follows: Cmax in Sprague-Dawley rat at 2 mg/kg, po. The arrangement: dose 2 mg/kg, route oral. To be noted: in vivo. Type of data set: ADME, organism-based.
The nature of data set [5]: Plasma concentration in Sprague-Dawley rat at 2 mg/kg, po after 4 hrs. Type of data set: ADME, organism-based. The arrangement: dose 2 mg/kg, route oral.
Data set [6] in a line: Plasma concentration in Sprague-Dawley rat at 2 mg/kg, po after 6 hrs. The data set is classed as ADME, organism-based. The arrangement: dose 2 mg/kg, route oral.
Data set [7] is described as follows: AUC (0 to tlast) in Sprague-Dawley rat at 2 mg/kg, po. Type of data set: ADME, organism-based. Also noted: dose 2 mg/kg, route oral. To be noted: plasma.
Data set [8] in a line: Tmax in Sprague-Dawley rat at 2 mg/kg, po. To be noted: in vivo. The data set is classed as ADME, organism-based. Also noted: dose 2 mg/kg, route oral.

Chain of Adenosine receptor A2a (P29274 whole entry): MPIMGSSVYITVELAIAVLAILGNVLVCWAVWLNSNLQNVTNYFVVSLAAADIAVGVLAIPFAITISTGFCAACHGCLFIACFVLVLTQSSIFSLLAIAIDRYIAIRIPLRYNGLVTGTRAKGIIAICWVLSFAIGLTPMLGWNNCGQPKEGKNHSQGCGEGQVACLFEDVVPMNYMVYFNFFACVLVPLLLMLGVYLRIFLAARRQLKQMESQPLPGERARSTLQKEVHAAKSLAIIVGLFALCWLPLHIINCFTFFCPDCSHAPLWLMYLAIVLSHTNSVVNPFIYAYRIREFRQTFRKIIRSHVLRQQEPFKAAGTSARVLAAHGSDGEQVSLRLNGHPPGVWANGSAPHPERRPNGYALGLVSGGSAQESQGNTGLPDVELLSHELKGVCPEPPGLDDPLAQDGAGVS

As for `CCCn1c(=O)c2[nH]c(-c3cnn(Cc4noc(-c5ccc(C(F)(F)F)cc5)n4)c3)nc2n(CC)c1=O`, the values for the Ratio Ki in the data set filed under Homo sapiens [1], in the data set filed under Homo sapiens [2] and in the data set listed under Homo sapiens [3] were above 250, above 208 and above 375, respectively. In addition, the Ki on Adenosine receptor A2b is 0.024 µM; at Adenosine receptor A1, above 6 µM; at Adenosine receptor A2a, above 5 µM; at Adenosine receptor A3, above 9 µM. The same compound came in with a Cmax in [4] of 34.6 ng/mL. The compound also had a concentration at 4 h in [5] of 7.75 ng/mL. The same compound came in with a concentration at 6 h in data set [6] of 17.3 ng/mL. Also, the AUC(0-t) in data set [7] was 65.6 ng·h/mL. The Tmax in [8] worked out at 6 h.

Usually Ki stands for a dissociation constant, usually derived from enzyme kinetics or from competition with a known ligand. Usually Cmax stands for the peak of the concentration-time curve. As usually defined, the AUC(0-t) is exposure summed from dosing to a finite time, without extrapolation to infinity. Read a low AUC(0-t) as low exposure. Broadly, the Tmax is the time from dosing to the highest level.
